Data published in article PMC3946992 (Journal of molecular biology, 2013).
Changes are numbered by the printed parent chain.

Tests used:
Experiment in all cases: isothermal titration calorimetry
Assay type in all cases: binding
p48 [1] = molecular target: T1, p48 (Homo sapiens, UniProt P49642)
T1 sequence (P49642 1-420): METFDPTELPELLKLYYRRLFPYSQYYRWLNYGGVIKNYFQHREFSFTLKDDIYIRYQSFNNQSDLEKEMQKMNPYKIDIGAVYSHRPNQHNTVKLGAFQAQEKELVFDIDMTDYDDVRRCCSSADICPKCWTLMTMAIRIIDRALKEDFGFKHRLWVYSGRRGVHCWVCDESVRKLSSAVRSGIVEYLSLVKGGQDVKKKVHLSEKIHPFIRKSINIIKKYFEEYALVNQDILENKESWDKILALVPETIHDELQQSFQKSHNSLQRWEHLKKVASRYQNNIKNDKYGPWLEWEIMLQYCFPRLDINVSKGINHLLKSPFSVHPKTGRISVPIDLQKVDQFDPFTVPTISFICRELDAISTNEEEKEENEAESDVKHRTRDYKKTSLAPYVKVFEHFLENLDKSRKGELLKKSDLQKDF
Outline: (§1)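 Recombinant human p48 (full length, site-directed point mutants, or residues 1–408 lacking 360–379) is His-tagged in E. coli BL21(DE3), tag-cleaved with H3C protease, then purified by nickel, heparin and S200 chromatography. Protein at 20–30 μM is put in 20 mM HEPES pH 7.2, 100 mM NaCl with 3-fold molar excess MnCl2 and titrated with 400 μM UTP (1 initial plus 28 injections). Kd comes from a single-site nonlinear least-squares fit, ± standard deviation.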

p48 [2] = molecular target: T2, p48 (Homo sapiens, UniProt P49642, D111N)
T2 sequence (P49642 1-420 D111N): T1 sequence (P49642 1-420) with D111N
Outline: as §1

p48 [3] = molecular target: T3, p48 (Homo sapiens, UniProt P49642, D109N)
T3 sequence (P49642 1-420 D109N): T1 sequence (P49642 1-420) with D109N
Outline: as §1

p48 [4] = molecular target: T4, p48 (Homo sapiens, UniProt P49642, K318A)
T4 sequence (P49642 1-420 K318A): T1 sequence (P49642 1-420) with K318A
Outline: as §1

p48 [5] = molecular target: T5, p48 (Homo sapiens, UniProt P49642, H315A)
T5 sequence (P49642 1-420 H315A): T1 sequence (P49642 1-420) with H315A
Outline: as §1

p48ΔL = molecular target: T6, p48ΔL (Homo sapiens, UniProt P49642, DEL360-379)
T6 sequence (P49642 with tags, fused parts or gaps DEL360-379): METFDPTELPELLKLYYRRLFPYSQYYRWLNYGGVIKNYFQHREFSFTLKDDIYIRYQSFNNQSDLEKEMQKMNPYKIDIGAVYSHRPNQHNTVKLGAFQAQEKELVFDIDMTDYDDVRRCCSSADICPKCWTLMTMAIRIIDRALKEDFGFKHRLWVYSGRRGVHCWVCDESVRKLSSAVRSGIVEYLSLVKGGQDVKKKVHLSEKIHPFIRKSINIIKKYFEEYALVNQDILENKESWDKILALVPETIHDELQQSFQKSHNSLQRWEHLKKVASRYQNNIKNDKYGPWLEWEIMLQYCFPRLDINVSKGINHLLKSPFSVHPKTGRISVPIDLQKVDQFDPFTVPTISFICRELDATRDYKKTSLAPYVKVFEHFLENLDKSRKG
Outline: as §1

p48/p58 = molecular target: T7, p48/p58 (Homo sapiens, UniProt P49642)
T7 sequence (P49642 1-420): T1 sequence (P49642 1-420)
T7 sequence (P49643 1-509 partner): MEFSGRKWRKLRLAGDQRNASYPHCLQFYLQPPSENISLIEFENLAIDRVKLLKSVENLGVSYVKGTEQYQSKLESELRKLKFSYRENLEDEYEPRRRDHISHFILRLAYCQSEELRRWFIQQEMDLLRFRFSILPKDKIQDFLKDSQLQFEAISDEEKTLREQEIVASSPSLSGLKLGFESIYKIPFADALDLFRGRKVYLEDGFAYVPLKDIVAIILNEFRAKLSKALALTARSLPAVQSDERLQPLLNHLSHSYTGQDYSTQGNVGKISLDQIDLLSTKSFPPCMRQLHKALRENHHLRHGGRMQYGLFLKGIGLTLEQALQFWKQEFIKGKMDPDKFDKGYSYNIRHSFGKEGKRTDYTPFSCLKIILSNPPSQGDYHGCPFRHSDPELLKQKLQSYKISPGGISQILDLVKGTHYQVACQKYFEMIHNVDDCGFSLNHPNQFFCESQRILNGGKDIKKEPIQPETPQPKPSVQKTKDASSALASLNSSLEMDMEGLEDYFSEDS
Outline: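 Recombinant human p48/p58 primase heterodimer is exchanged into 20 mM HEPES pH 7.2, 100 mM NaCl. Protein at 20–30 μM, pre-mixed with 3-fold molar excess MnCl2, is titrated by ITC with 400 μM nucleotide (UTP) in an initial injection plus 28 further injections. Kd comes from fitting a single-site binding model by nonlinear least squares, ± standard deviation.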

p48 [6] = molecular target: T8, p48 (Homo sapiens, UniProt P49642, D306N)
T8 sequence (P49642 1-420 D306N): T1 sequence (P49642 1-420) with D306N
Outline: as §1

Nc1ncnc2c1ncn2[C@@H]1O[C@H](COP(=O)(O)OP(=O)(O)OP(=O)(O)O)[C@@H](O)[C@H]1O [ATP]
Kd (p48 [1]): 13 µM

Nc1ccn([C@@H]2O[C@H](COP(=O)(O)OP(=O)(O)OP(=O)(O)O)[C@@H](O)[C@H]2O)c(=O)n1 [CTP]
Kd (p48 [1]): 15 µM

Nc1nc2c(ncn2[C@@H]2O[C@H](COP(=O)(O)OP(=O)(O)OP(=O)(O)O)[C@@H](O)[C@H]2O)c(=O)[nH]1 [GTP]
Kd (p48 [1]): 13 µM

O=c1ccn([C@@H]2O[C@H](COP(=O)(O)OP(=O)(O)OP(=O)(O)O)[C@@H](O)[C@H]2O)c(=O)[nH]1 [UTP]
Kd (p48 [2]): 54 µM | Kd (p48 [3]): 74 µM | Kd (p48 [4]): 49 µM | Kd (p48 [1]): 11 µM | Kd (p48 [5]): 22 µM | Kd (p48ΔL): 12.5 ± 0.72 µM | Kd (p48/p58): 20 µM | Kd (p48 [6]): 48 µM
